# Source: ChEMBL document CHEMBL5724801, “EUbOPEN Chemogenomics Library - Multiplex” (2024)
# Several values for one entry are separate records, joined by “and”; a condition that tells them apart may be missing. Equal values may be shown once.
# Tested on: U2OS
# Assay: Multiplex assay against U2OS
# Assay type: toxicity, cell-based
# Conditions: human
# Summary of the method: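 Compound was added to live cells that had been stained at seeding with Hoechst33342, BioTracker Green Microtubule Cytoskeleton Dye, MitoTracker Red and Annexin V Alexa Fluor 680, and imaging followed on a CQ1 microscope at 37°C and 5% CO2. CellPathfinder machine-learning gating divided cells into Hoechst high-intensity objects or normal cells, normal cells into healthy, pyknosed or fragmented nuclei, and pyknosed cells into mitotic or apoptotic. Tubulin, mitochondrial-mass and membrane-permeability phenotypes are per cents of healthy-nucleus cells.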
# [1] = 12 h, 1 µM, compound concentration 1 uM
# [2] = 12 h, 10 µM, compound concentration 10 uM
# [3] = 24 h, 1 µM, compound concentration 1 uM
# [4] = 24 h, 10 µM, compound concentration 10 uM
# [5] = 48 h, 1 µM, compound concentration 1 uM
# [6] = 48 h, 10 µM, compound concentration 10 uM
smiles,measurement,setting,value
CSc1nc(NC2CCCC2)c([N+](=O)[O-])c(NC2CCCC2)n1 [GS-39783],Population Apoptotic (%),[1],82% and 80%
same,Population Fragmented Nuclei (%),[1],25% and 18%
same,Population Healthy Nuclei (%),[1],66% and 76%
same,Population Hoechst High Intensity Objects (%),[1],2% and 3%
same,Population Membrane Permeable-Phenotype (%),[1],4%
same,Population Mitochondria Different-Phenotype (%),[1],3% and 0%
same,Population Mitotic Cells (%),[1],17% and 20%
same,Population Normal (%),[1],97% and 96%
same,Population Pyknosed Nuclei (%),[1],8% and 5%
same,Population Tubulin-Different-Phenotype (%),[1],1%
same,Total Cell Count,[1],209 and 96
same,Population Apoptotic (%),[2],88% and 100%
same,Population Fragmented Nuclei (%),[2],30% and 19%
same,Population Healthy Nuclei (%),[2],63% and 75%
same,Population Hoechst High Intensity Objects (%),[2],3% and 1%
same,Population Membrane Permeable-Phenotype (%),[2],9%
same,Population Mitochondria Different-Phenotype (%),[2],5% and 0%
same,Population Mitotic Cells (%),[2],11% and 0%
same,Population Normal (%),[2],96% and 98%
same,Population Pyknosed Nuclei (%),[2],5% and 4%
same,Population Tubulin-Different-Phenotype (%),[2],4% and 6%
same,Total Cell Count,[2],322 and 145
same,Population Apoptotic (%),[3],87% and 84%
same,Population Fragmented Nuclei (%),[3],22% and 20%
same,Population Healthy Nuclei (%),[3],64% and 68%
same,Population Hoechst High Intensity Objects (%),[3],2% and 1%
same,Population Membrane Permeable-Phenotype (%),[3],2% and 1%
same,Population Mitochondria Different-Phenotype (%),[3],1%
same,Population Mitotic Cells (%),[3],12% and 15%
same,Population Normal (%),[3],97% and 98%
same,Population Pyknosed Nuclei (%),[3],12% and 11%
same,Population Tubulin-Different-Phenotype (%),[3],1% and 0%
same,Total Cell Count,[3],269 and 119
same,Population Apoptotic (%),[4],85% and 88%
same,Population Fragmented Nuclei (%),[4],26% and 18%
same,Population Healthy Nuclei (%),[4],66% and 75%
same,Population Hoechst High Intensity Objects (%),[4],2% and 3%
same,Population Membrane Permeable-Phenotype (%),[4],6% and 9%
same,Population Mitochondria Different-Phenotype (%),[4],6% and 2%
same,Population Mitotic Cells (%),[4],14% and 11%
same,Population Normal (%),[4],97% and 96%
same,Population Pyknosed Nuclei (%),[4],6% and 5%
same,Population Tubulin-Different-Phenotype (%),[4],4% and 5%
same,Total Cell Count,[4],341 and 164
same,Population Apoptotic (%),[5],88% and 92%
same,Population Fragmented Nuclei (%),[5],18% and 21%
same,Population Healthy Nuclei (%),[5],70% and 71%
same,Population Hoechst High Intensity Objects (%),[5],1% and 0%
same,Population Membrane Permeable-Phenotype (%),[5],3%
same,Population Mitochondria Different-Phenotype (%),[5],1%
same,Population Mitotic Cells (%),[5],11% and 7%
same,Population Normal (%),[5],98% and 100%
same,Population Pyknosed Nuclei (%),[5],11% and 7%
same,Population Tubulin-Different-Phenotype (%),[5],1% and 3%
same,Total Cell Count,[5],382 and 185
same,Population Apoptotic (%),[6],89% and 85%
same,Population Fragmented Nuclei (%),[6],23% and 12%
same,Population Healthy Nuclei (%),[6],67% and 81%
same,Population Hoechst High Intensity Objects (%),[6],2% and 0%
same,Population Membrane Permeable-Phenotype (%),[6],5% and 4%
same,Population Mitochondria Different-Phenotype (%),[6],1% and 3%
same,Population Mitotic Cells (%),[6],10% and 14%
same,Population Normal (%),[6],97% and 99%
same,Population Pyknosed Nuclei (%),[6],8% and 6%
same,Population Tubulin-Different-Phenotype (%),[6],2% and 3%
same,Total Cell Count,[6],462 and 231
CN[C@@H](C)C(=O)N[C@H](C(=O)N1CCC[C@H]1C(=O)Nc1snnc1-c1ccccc1)C1CCCCC1 [GDC-0152],Population Apoptotic (%),[1],60% and 89%
same,Population Fragmented Nuclei (%),[1],25% and 21%
same,Population Healthy Nuclei (%),[1],61% and 60%
same,Population Hoechst High Intensity Objects (%),[1],5% and 11%
same,Population Membrane Permeable-Phenotype (%),[1],51% and 50%
same,Population Mitochondria Different-Phenotype (%),[1],24% and 38%
same,Population Normal (%),[1],94% and 88%
same,Population Pyknosed Nuclei (%),[1],13% and 17%
same,Population Tubulin-Different-Phenotype (%),[1],47% and 52%
same,Total Cell Count,[1],176 and 121
same,Population Apoptotic (%),[2],72% and 70%
same,Population Fragmented Nuclei (%),[2],39% and 18%
same,Population Healthy Nuclei (%),[2],44% and 65%
same,Population Hoechst High Intensity Objects (%),[2],4% and 5%
same,Population Membrane Permeable-Phenotype (%),[2],65% and 73%
same,Population Mitochondria Different-Phenotype (%),[2],61% and 70%
same,Population Mitotic Cells (%),[2],27% and 29%
same,Population Normal (%),[2],95% and 94%
same,Population Pyknosed Nuclei (%),[2],16% and 15%
same,Population Tubulin-Different-Phenotype (%),[2],76% and 91%
same,Total Cell Count,[2],208 and 114
same,Population Apoptotic (%),[3],72% and 85%
same,Population Fragmented Nuclei (%),[3],21% and 34%
same,Population Healthy Nuclei (%),[3],55% and 44%
same,Population Hoechst High Intensity Objects (%),[3],5% and 8%
same,Population Membrane Permeable-Phenotype (%),[3],20% and 25%
same,Population Mitochondria Different-Phenotype (%),[3],18% and 28%
same,Population Mitotic Cells (%),[3],27% and 14%
same,Population Normal (%),[3],94% and 91%
same,Population Pyknosed Nuclei (%),[3],23% and 21%
same,Population Tubulin-Different-Phenotype (%),[3],19% and 27%
same,Total Cell Count,[3],196 and 144
same,Population Apoptotic (%),[4],68% and 92%
same,Population Fragmented Nuclei (%),[4],36% and 20%
same,Population Healthy Nuclei (%),[4],43% and 40%
same,Population Hoechst High Intensity Objects (%),[4],3% and 10%
same,Population Membrane Permeable-Phenotype (%),[4],53% and 59%
same,Population Mitochondria Different-Phenotype (%),[4],59% and 65%
same,Population Normal (%),[4],96% and 89%
same,Population Pyknosed Nuclei (%),[4],20% and 38%
same,Population Tubulin-Different-Phenotype (%),[4],59% and 81%
same,Total Cell Count,[4],220 and 121
same,Population Apoptotic (%),[5],93% and 88%
same,Population Fragmented Nuclei (%),[5],35%
same,Population Healthy Nuclei (%),[5],32% and 30%
same,Population Hoechst High Intensity Objects (%),[5],8%
same,Population Membrane Permeable-Phenotype (%),[5],16% and 38%
same,Population Mitochondria Different-Phenotype (%),[5],12% and 17%
same,Population Mitotic Cells (%),[5],6% and 11%
same,Population Normal (%),[5],91%
same,Population Pyknosed Nuclei (%),[5],32% and 34%
same,Population Tubulin-Different-Phenotype (%),[5],9% and 27%
same,Total Cell Count,[5],246 and 170
same,Population Apoptotic (%),[6],100% and 98%
same,Population Fragmented Nuclei (%),[6],47% and 45%
same,Population Healthy Nuclei (%),[6],22% and 8%
same,Population Hoechst High Intensity Objects (%),[6],11% and 14%
same,Population Membrane Permeable-Phenotype (%),[6],39% and 80%
same,Population Mitochondria Different-Phenotype (%),[6],39% and 50%
same,Population Mitotic Cells (%),[6],0% and 1%
same,Population Normal (%),[6],88% and 85%
same,Population Pyknosed Nuclei (%),[6],29% and 45%
same,Population Tubulin-Different-Phenotype (%),[6],43% and 80%
same,Total Cell Count,[6],246 and 138
COc1cc(C(=O)N2CC[C@@H](O)[C@@H](N)C2)cc2nc(-c3cc4ccccc4n3CC3CC3)n(C)c12.Cl,Population Apoptotic (%),[1],50% and 75%
same,Population Fragmented Nuclei (%),[1],32% and 15%
same,Population Healthy Nuclei (%),[1],53% and 75%
same,Population Hoechst High Intensity Objects (%),[1],4% and 1%
same,Population Membrane Permeable-Phenotype (%),[1],38% and 20%
same,Population Mitochondria Different-Phenotype (%),[1],16% and 18%
same,Population Mitotic Cells (%),[1],50% and 25%
same,Population Normal (%),[1],95% and 98%
same,Population Pyknosed Nuclei (%),[1],14% and 8%
same,Population Tubulin-Different-Phenotype (%),[1],29% and 15%
same,Total Cell Count,[1],223 and 92
same,Population Apoptotic (%),[2],68% and 56%
same,Population Fragmented Nuclei (%),[2],23% and 16%
same,Population Healthy Nuclei (%),[2],38% and 61%
same,Population Hoechst High Intensity Objects (%),[2],6% and 5%
same,Population Membrane Permeable-Phenotype (%),[2],75% and 79%
same,Population Mitochondria Different-Phenotype (%),[2],88% and 91%
same,Population Mitotic Cells (%),[2],31% and 44%
same,Population Normal (%),[2],93% and 94%
same,Population Pyknosed Nuclei (%),[2],37% and 22%
same,Population Tubulin-Different-Phenotype (%),[2],96% and 94%
same,Total Cell Count,[2],208 and 120
same,Population Apoptotic (%),[3],78% and 75%
same,Population Fragmented Nuclei (%),[3],28% and 18%
same,Population Healthy Nuclei (%),[3],54% and 69%
same,Population Hoechst High Intensity Objects (%),[3],3% and 2%
same,Population Membrane Permeable-Phenotype (%),[3],19% and 17%
same,Population Mitochondria Different-Phenotype (%),[3],14% and 18%
same,Population Mitotic Cells (%),[3],21% and 25%
same,Population Normal (%),[3],96% and 97%
same,Population Pyknosed Nuclei (%),[3],17% and 11%
same,Population Tubulin-Different-Phenotype (%),[3],12% and 17%
same,Total Cell Count,[3],243 and 109
same,Population Apoptotic (%),[4],84% and 71%
same,Population Fragmented Nuclei (%),[4],25% and 26%
same,Population Healthy Nuclei (%),[4],35% and 48%
same,Population Hoechst High Intensity Objects (%),[4],4%
same,Population Membrane Permeable-Phenotype (%),[4],57% and 50%
same,Population Mitochondria Different-Phenotype (%),[4],88% and 85%
same,Population Mitotic Cells (%),[4],15% and 28%
same,Population Normal (%),[4],95%
same,Population Pyknosed Nuclei (%),[4],38% and 25%
same,Population Tubulin-Different-Phenotype (%),[4],78% and 90%
same,Total Cell Count,[4],222 and 133
same,Population Apoptotic (%),[5],82% and 76%
same,Population Fragmented Nuclei (%),[5],23%
same,Population Healthy Nuclei (%),[5],61%
same,Population Hoechst High Intensity Objects (%),[5],2%
same,Population Membrane Permeable-Phenotype (%),[5],9% and 17%
same,Population Mitochondria Different-Phenotype (%),[5],5% and 11%
same,Population Mitotic Cells (%),[5],17% and 23%
same,Population Normal (%),[5],97%
same,Population Pyknosed Nuclei (%),[5],15% and 14%
same,Population Tubulin-Different-Phenotype (%),[5],5% and 12%
same,Total Cell Count,[5],304 and 149
same,Population Apoptotic (%),[6],88% and 92%
same,Population Fragmented Nuclei (%),[6],29% and 30%
same,Population Healthy Nuclei (%),[6],35%
same,Population Hoechst High Intensity Objects (%),[6],12% and 6%
same,Population Membrane Permeable-Phenotype (%),[6],47%
same,Population Mitochondria Different-Phenotype (%),[6],65% and 84%
same,Population Mitotic Cells (%),[6],11% and 7%
same,Population Normal (%),[6],87% and 93%
same,Population Pyknosed Nuclei (%),[6],35% and 34%
same,Population Tubulin-Different-Phenotype (%),[6],62% and 75%
same,Total Cell Count,[6],232 and 131
